Rows were chosen to be rich in hits. Some 3% of all compounds tested hit in one or more screens of this group.
SR-BI HDL uptake: inhibitors of SR-BI mediated HDL lipid uptake, primary screen, ldlA[mSR-BI] cells, fluorescence, single point | ldlA[mSR-BI] CHO cells, DiI-HDL uptake fluorescence, 3 h | inhibition, % at 12.5 µM | 0.96% of 320,000 active;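 active = mean replicate inhibition of at least 70% and a set share of replicates each scoring 70 or more; inconclusive = meets just one of the two criteria; inactive = fails both criteria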;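 also: 0% = median of neutral control wells and 100% = median of positive control wells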
SR-BI uptake up: activators of SR-BI mediated DiI-HDL uptake, primary screen, ldlA[mSR-BI] CHO cells, DiI fluorescence; 3 h; 100 = double the neutral-control signal; activation, % at 12.5 µM; 0.096% of 320,000 active;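 active = mean replicate activation of at least 60% and every replicate at or above 60%; inconclusive = mean or all-replicate condition met, but not both; inactive = mean below 60% and not all replicates reaching 60%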;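 also: 0% = median plate neutral-control signal and 100% = twice that signal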
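Material: SR-BI-overexpressing, LDLR-lacking CHO cells | Dosing: Single compound concentration, delivered by pin transfer | Probe or stimulus: Labelled HDL, 10 µg/mL | Signal: Bottom-read cell fluorescence after medium removal, ex 550/em 595 nm | Schedule: 3 h, 37 °C | Evaluation: HDL uptake via cellular fluorescence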
Kir21 block: inhibitors of mouse Kir2.1 inward-rectifier potassium channel. HEK293-Kir2.1, FluxOR thallium flux fluorescence; active compounds read low. 0.85% of 310,000 active. AID 1672, 2009. B-score at 10 µM. Inward rectifier potassium channel 2 (Mus musculus), P35561;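 active = fluorescence ratio B-score at or below minus 3 SD of library scores, with starting-brightness B-score within 2 SD, cut at about -4.2 in these data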;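 also: channel flux triggered by added potassium and thallium sulfate stimulus; B-score of peak minus minimum fluorescence over baseline after thallium stimulus; more negative B-score means stronger Kir2.1 block with less thallium influx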
TMEM16A inh: TMEM16A chloride channel inhibitors, primary screen, cell-based, HTS; normalized B-score (activity score, 25-100; higher = stronger inhibition) at 10 µM; HEK293 TMEM16A/YFP iodide influx fluorescence, ionomycin; 1.2% of 310,000 active; Anoctamin-1 (Mus musculus), Q8BHY3;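 active = ratio plate-corrected score three or more library SD toward inhibition, starting fluorescence score within five deviations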;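 also: score derived from kinetic fluorescence span divided by baseline fluorescence per well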
FID counter: compounds displacing fluorescent DNA intercalator, primary screen, artefact control for HCV NS3 helicase inhibitor project, biochemical, FID fluorescence; inhibition, % at 7.9 µM; 0.17% of 290,000 active; AID 1845, 2009; DNA fluorescent intercalator displacement; in the data active = inhibition above about 37%;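 also: 0% = vehicle and 100% = reference compound; higher means more ethidium bromide displaced from hairpin DNA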
ANO1 activ: TMEM16A chloride channel activators or potentiators, primary screen, cell-based, HTS; Anoctamin-1 (Mus musculus), Q8BHY3; HEK293 TMEM16A/YFP-H148Q/I152L, iodide quench fluorescence; active compounds read low; B-score at 10 µM; 0.3% of 340,000 active;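 active = fluorescence-ratio B-score plate-corrected deviation score at least 3 library SD below zero, with starting fluorescence score within 5 deviations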;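 also: channel opened by trigger with iodide after compound preincubation; score built on the fluorescence ratio of max minus min over baseline; more negative score means more quench and so TMEM16A activation or potentiation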
TMEM16A reconf: TMEM16A chloride channel inhibitors, confirmation, cell-based, re-confirmation; shares compounds with TMEM16A inh; HEK293 TMEM16A/YFP-H148Q, iodide quench fluorescence; ionomycin added to raise cell calcium; inhibition, % at 10 µM; 39% of 2,300 active; AID 652189, 2013;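 active = mean duplicate percent inhibition, scaled so buffer wells are 0 and the reference blocker 100, over three buffer SD above buffer mean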
TMEM16A Ca cntr: calcium mobilization in TMEM16A/YFP HEK293 cells, confirmation, counter-screen for TMEM16A inhibitor project. AID 652231, 2013. calcium response (% of ionomycin), % at 10 µM. shares compounds with TMEM16A inh. 2% of 2,300 active. Fluo4 calcium mobilization;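 active = duplicate-averaged calcium signal over 20% of the ionomycin maximum, relative to buffer baseline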;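 also: each well's signal is peak minus trough fluorescence divided by its pre-addition baseline; 0% = buffer wells and 100% = ionomycin wells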
Parental YFP cnt: iodide YFP quench changes in parental YFP-HEK293, counter-screen for TMEM16A inhibitor project, cell-based; 2,300 tested, under 10 active; ionomycin; AID 652233, 2013; YFP ratio F(max-min)/F0 at 10 µM; shares compounds with TMEM16A inh;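 active = yellow fluorescent protein signal ratio exceeding the buffer control mean by over 5 SD of those controls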;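 also: ratio is mean of duplicate wells from kinetic YFP trace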
ClC-1 rat inh: ClC-1 chloride channel inhibition, selectivity assay for TMEM16A inhibitor project, cell-based, voltage-dependent ClC-1. AID 652236, 2013. ratio percent, % at 10 µM. shares compounds with TMEM16A inh. CHO ClC-1-YFP, iodide influx fluorescence quench; iodide control reads 0, buffer control 100. 2,300 tested, under 10 active;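 active = duplicate-mean ratio percent above the mean of iodide-only control wells, which defines zero, plus 5 of their SD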;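 also: higher percent means stronger block of ClC-1 iodide influx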
Target sequence (P35524 whole entry, looked up): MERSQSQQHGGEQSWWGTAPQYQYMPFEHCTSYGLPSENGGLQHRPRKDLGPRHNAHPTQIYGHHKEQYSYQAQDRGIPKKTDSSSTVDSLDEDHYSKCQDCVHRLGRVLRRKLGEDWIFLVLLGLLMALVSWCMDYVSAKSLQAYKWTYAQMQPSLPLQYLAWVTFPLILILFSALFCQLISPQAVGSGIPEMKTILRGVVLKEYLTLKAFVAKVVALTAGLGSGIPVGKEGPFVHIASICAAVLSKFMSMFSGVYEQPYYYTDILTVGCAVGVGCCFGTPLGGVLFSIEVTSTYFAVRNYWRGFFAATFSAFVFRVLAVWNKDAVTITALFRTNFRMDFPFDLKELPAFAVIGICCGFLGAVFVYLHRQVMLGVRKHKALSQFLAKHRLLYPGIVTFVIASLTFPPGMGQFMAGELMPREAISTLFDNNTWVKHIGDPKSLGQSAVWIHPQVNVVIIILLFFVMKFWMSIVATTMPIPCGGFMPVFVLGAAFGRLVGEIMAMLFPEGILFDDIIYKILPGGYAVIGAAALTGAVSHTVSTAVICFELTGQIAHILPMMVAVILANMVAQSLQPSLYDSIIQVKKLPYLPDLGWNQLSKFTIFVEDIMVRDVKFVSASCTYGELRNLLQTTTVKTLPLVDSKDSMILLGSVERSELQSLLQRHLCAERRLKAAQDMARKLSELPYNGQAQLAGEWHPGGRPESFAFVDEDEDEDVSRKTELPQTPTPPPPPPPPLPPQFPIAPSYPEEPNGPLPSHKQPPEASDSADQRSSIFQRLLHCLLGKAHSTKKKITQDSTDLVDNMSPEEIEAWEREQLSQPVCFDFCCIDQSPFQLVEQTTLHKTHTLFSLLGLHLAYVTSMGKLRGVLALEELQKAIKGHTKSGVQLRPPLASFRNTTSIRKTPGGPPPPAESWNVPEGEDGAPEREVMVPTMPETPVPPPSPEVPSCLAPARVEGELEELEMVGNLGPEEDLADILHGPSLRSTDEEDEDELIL
* hit, by the source's call; i = inactive; ? = inconclusive; . = no result given; ! = not confirmed by another sample.

SMILES | SR-BI HDL uptake | SR-BI uptake up | Kir21 block | TMEM16A inh | FID counter | ANO1 activ | TMEM16A reconf | TMEM16A Ca cntr | Parental YFP cnt | ClC-1 rat inh
COc1ccc2[nH]cc(CCNC(=O)CC[C@H]3O[C@@H](n4cc(C)c(=O)[nH]c4=O)C[C@@H]3O)c2c1 | -7.6 | 7.6 | . | . | . | . | . | . | . | .
Cc1cc(C)c(C(=O)OCc2csc(CC(=O)Nc3ccccc3C)n2)c(C)c1 | -2.2 | 2.2 | -1.3 | 25* | -29.6 | i | i | i | -1.05 | -13.0
COc1ccccc1C(=O)COC(=O)Cc1ccccc1F | 31.3 | -31.3 | . | . | . | i | . | . | . | .
CCCn1c2ccccc2c2cnn(CC(=O)NCCCN3CCCCC3)c(=O)c21 | 3.2 | -3.2 | -1.3 | i | 9.9 | i | . | . | . | .
COc1ccc(OCCC(=O)OCC(=O)NC(=O)NC(C)(C)C)cc1 | 13.4 | -13.4 | -0.14 | i | -13.0 | i | i | i | -1.15 | -11.5
CN1C[C@@H]2[C@@H]3C(=O)N(C)C(=O)[C@@H]3[C@](C)(C1=O)N2C(=O)c1ccc(Cl)c(Cl)c1 | -15.9 | 15.9 | . | . | . | i | . | . | . | .
COc1cn(-c2ccccc2)nc1C(=O)NCc1ccccc1 | 11.0 | -11.0 | -0.26 | i | -20.9 | i | . | . | . | .
c1ccc(Cn2ccc(-c3cnc(-c4ccccc4)s3)n2)cc1 | 11.9 | -11.9 | 0.05 | 100* | -12.7 | i | 45.0%* | i | -0.936 | -11.0
O=Cc1c(NCc2ccccc2Cl)c2ccccc2[nH]c1=O | 5.2 | -5.2 | 0.51 | i | -13.8 | i | . | . | . | .
O=C(Nc1ccccc1)C1=C(O)CC(c2ccco2)CC1=Nc1ccccc1 (stereo unspecified) | 49.5 | -49.5 | 0.05 | i | -2.8 | i | . | . | . | .
C1CCC(C(CC2CCCCN2)C2CCCCC2)CC1 (stereo unspecified) | -1.1 | 10.5 | -7.52* | 25*! | 22.1 | i | i | i | -1.12 | -9.5
Cc1cccc2sc(N(CCCN(C)C)C(=O)c3ccco3)nc12 | . | . | -2.9 | i | 10.1 | i | . | . | . | .
C/C(=N\OC(=O)NC(C)C)c1sc(-c2ccccc2)nc1C | 48.5 | -48.5 | -2.77 | i | -21.9 | i | . | . | . | .
COc1ccc(CC2(CO)CCN(Cc3cnc(-c4ccccc4C)nc3)CC2)cc1 | . | . | 0.43 | 25* | -0.2 | i | i | i | -1.05 | -9.0
CCCCOc1ccc(C(=O)N2CCCC2)cc1 | 5.5 | -5.5 | 0.85 | i | -14.5 | i | . | . | . | .
CC1Sc2ccc(S(=O)(=O)N(C)Cc3ccccc3)cc2NC1=O (stereo unspecified) | -2.7 | 2.7 | 0.53 | 25* | -25.4 | i | i | i | -0.819 | -10.0
Cc1cc(C(=O)Nn2c(C3CCCCC3)nc3ccccc3c2=O)ccc1[N+](=O)[O-] | -16.2 | 16.2 | -0.25 | i | 9.2 | i | . | . | . | .
O=c1c2c([nH]c3ccccc13)CCCCCC2 | 1.5 | -1.5 | -0.06 | 25* | -2.5 | i | i | i | -1.13 | -13.5
O=C(Nc1nnc(CSCc2ccc(Cl)cc2)s1)c1cccc([N+](=O)[O-])c1 | -28.0 | 28.0 | -0.02 | 25* | 0.6 | i | i | i | -1.05 | -5.5
O=Cc1cn(-c2ccccc2)nc1-c1cc2c(ccc3ccccc32)oc1=O | -4.7 | 4.7 | . | 25* | -2.1 | i | i | i | -0.951 | -8.5
CCOC(=O)c1ccc(NC(=S)NCCc2ccccc2F)cc1 | 3.3 | 7.4 | 1.94 | 100* | -10.2 | i | 20.0%* | i | -1.18 | -17.0
O=S(=O)(c1ccc2ccccc2c1)N1CCC(c2nc(-c3ccncc3)no2)CC1 | 61.5 | -61.5 | -0.8 | 100* | -3.9 | i | 17.0%* | i | -0.929 | -5.5
Cn1c(CSc2ccccc2)c(C#N)c2ccccc21 | 20.0 | -20.0 | 0.36 | i | -2.8 | i | . | . | . | .
C=CCn1c(SCC(=O)Nc2ccc(S(N)(=O)=O)cc2)nnc1-c1cnccn1 | 7.1 | -7.1 | -0.37 | i | -13.2 | i | . | . | . | .
Fc1ccc(-c2cc(C(F)(F)C(F)F)[nH]n2)cc1 | . | . | 0.17 | 100* | -0.1 | i | 54.5%* | i | -1.07 | -7.0
SMILES | SR-BI HDL uptake | SR-BI uptake up | Kir21 block | TMEM16A inh | FID counter | ANO1 activ | TMEM16A reconf | TMEM16A Ca cntr | Parental YFP cnt | ClC-1 rat inh
CCc1ccc(NSc2ccccc2[N+](=O)[O-])cc1 | 27.3 | -27.3 | -1.11 | 25* | 1.7 | i | i | i | -1.2 | -2.0
CCOC(=O)c1ccccc1NC(=O)c1nc2nccc(C)n2n1 | 5.6 | -5.6 | -0.02 | 25* | -20.6 | i | i | i | -0.895 | 1.5
Cc1ccc(NC2CCCCC2NS(=O)(=O)c2ccc(Cl)cc2)cc1 (stereo unspecified) | 42.5 | -42.5 | 0.03 | i | -0.4 | i | . | . | . | .
CC(C)(NO)/C(=N/O)c1cccs1 | -10.2 | 10.2 | -0.06 | 25* | 0.1 | i | i | i | -1.11 | -4.0
CCCCN(C(=O)c1ccc2c(c1)OCO2)C1CCS(=O)(=O)C1 (stereo unspecified) | -20.2 | 20.2 | 0.15 | i | . | i | . | . | . | .
COc1ccccc1N1CCN(c2cc(=O)n(-c3ccccc3Cl)c(=O)[nH]2)CC1 | -7.2 | 7.2 | -0.12 | 100* | -26.9 | i | i | i | -1.02 | -7.5
CCN(CC)S(=O)(=O)c1cccc(NC(=O)CNc2cccc(S(=O)(=O)N3CCCC3)c2)c1 | 28.8 | -28.8 | -0.5 | 25* | -29.6 | i | i | i | -1.03 | -16.5
COc1ccc(/C=C/C(=O)Nc2cccc(S(=O)(=O)NC3=NCCCCC3)c2)cc1 | . | . | 0.48 | i | -30.5 | i | . | . | . | .

Source: PubChem (several laboratories)
